Screens as filed in PubChem BioAssay.
RAD52 inh = RAD52 DNA annealing inhibitors, primary screen, biochemical, FRET, single point, set 2. DNA repair protein RAD52 homolog (Homo sapiens), P43351. recombinant RAD52 DNA annealing, FRET fluorescence. inhibition, % at 18.7 µM. 360,000 compounds, 0.46% hits;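 active = every replicate showing at least 50% inhibition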
Target sequence (P43351 whole entry, looked up): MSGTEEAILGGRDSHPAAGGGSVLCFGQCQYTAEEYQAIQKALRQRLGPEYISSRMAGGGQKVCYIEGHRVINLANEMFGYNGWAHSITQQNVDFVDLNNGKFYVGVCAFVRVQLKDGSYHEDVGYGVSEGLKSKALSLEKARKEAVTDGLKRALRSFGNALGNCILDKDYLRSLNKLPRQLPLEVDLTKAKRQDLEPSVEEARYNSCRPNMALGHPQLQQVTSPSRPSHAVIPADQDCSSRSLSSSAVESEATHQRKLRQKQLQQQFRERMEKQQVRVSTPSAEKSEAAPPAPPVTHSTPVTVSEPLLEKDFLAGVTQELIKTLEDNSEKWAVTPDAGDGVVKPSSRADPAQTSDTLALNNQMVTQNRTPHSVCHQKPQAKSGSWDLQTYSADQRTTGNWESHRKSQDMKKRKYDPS
PDI turbidity = inhibitors of human PDI, primary screen, biochemical, turbidity, single point, plate reader. Protein disulfide-isomerase (Homo sapiens), P07237. PDI insulin aggregation turbidity, A650, 90 min. inhibition, % at 10 µM. 350,000 compounds, 0.052% hits. AID 588391, 2011;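 active = mean inhibition across replicates of 30% or more, whatever share of single replicates reach that level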
CAL PDZ FP-1 = CAL PDZ peptide-binding inhibitors, primary screen, biochemical, fluorescence polarization, Cer-tagged CAL PDZ, HTS | Golgi-associated PDZ and coiled-coil motif-containing protein (Homo sapiens), Q9HD26 | purified CAL PDZ, TMR-peptide fluorescence polarization, 1 h | inhibition, % at 20 µM | 330,000 compounds, 0.02% hits;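 active = highest replicate inhibition of at least 40%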;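 also: plate controls were DMSO neutral control wells for no effect and unlabeled competitor peptide control wells for full effect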
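Read-out basis: mP drop reported as inhibition | Assay system: Tagged CAL PDZ protein CerCALP, purified | Benchmarks: Unlabelled peptide for full inhibition, DMSO wells as neutral | Schedule: 1 h incubation at room temperature before polarization reading | Buffer or medium: Sodium phosphate/NaCl buffer pH 7.4 with TCEP, IgG, Thesit | Doses: Single point, 20 µM | Measured by: Fluorescence polarization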
RAD54 inh = inhibitors of human RAD54 branch migration, primary screen, biochemical, fluorescence, single point; DNA repair and recombination protein RAD54-like (Homo sapiens), Q92698; RAD54 Holliday junction branch migration, FAM/BHQ fluorescence; inhibition, % at 10.4 µM; 360,000 compounds, 0.14% hits;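 active = mean normalized replicate activity at least 40 and at least half of replicates scoring 40 or more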;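 also: 0% = median of neutral control wells and 100% = median of positive control wells; inhibitors cause a drop in the FAM fluorescence signal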
CAL PDZ FP-2 = untagged CAL PDZ binding inhibitors, primary screen, biochemical, fluorescence polarization, HTS. Golgi-associated PDZ and coiled-coil motif-containing protein (Homo sapiens), Q9HD26. purified CAL PDZ, TMR-peptide fluorescence polarization, 1 h. inhibition, % at 24.9 µM. 300,000 compounds, 0.92% hits. AID 602252, 2012;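 active = mean inhibition of at least 30% with at least half of replicates also reaching 30%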;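 also: 0% = DMSO neutral control and 100% = excess unlabeled competitor peptide PRC23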
ERp5 inh = inhibitors of ERp5-driven insulin aggregation, primary screen, biochemical, turbidity, absorbance 650 nm, single point; Protein disulfide-isomerase A6 (Homo sapiens), Q15084; 90 min; inhibition, % at 9.99 µM; 350,000 compounds, 0.05% hits;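 active = mean replicate inhibition above about 25%, with every replicate also reaching it, limit read from the data, passing the limit was not always enough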
The depositor's hits bear a star; x = no result shown. Hits are enriched below; roughly 1% of the tested compounds scored in any of these assays.

SMILES	RAD52 inh	PDI turbidity	CAL PDZ FP-1	RAD54 inh	CAL PDZ FP-2	ERp5 inh
O=C(NC1CCCCC1)N1CCN(c2nc(-c3ccccc3)cs2)CC1	-13	-4	-8	-4	59*	-7
COc1ccc(NC(=O)N(C)C[C@@H]2OCCCC[C@@H](C)Oc3ccc(NC(=O)Nc4ccc(F)cc4)cc3C(=O)N([C@H](C)CO)C[C@@H]2C)cc1	6	x	x	-12	x	-7
COCCn1c(SCC(=O)NCc2ccc3c(c2)OCO3)nnc1-c1c[nH]c2ccccc12	-7	x	-1	0	64*	1
Cn1c(COc2ccccc2)nnc1SCC(=O)Nc1nnc(C2CC2)s1	-75	-2	-1	5	x	27*
Cc1ccc(-c2ccc(C3[C@H]4CNC[C@@H]3N4S(=O)(=O)c3ccccc3)cc2)cc1 (some centres undefined)	47	x	x	x	x	5
CCCCCn1nc(C(=O)N(CC(C)C)c2c(N)n(CCCC)c(=O)[nH]c2=O)c2ccccc2c1=O	0	4	-2	-2	11	-6
COc1ccc(CN(C)C[C@H]2OCCCC[C@H](C)Oc3ccc(NS(=O)(=O)c4ccc(Cl)cc4)cc3C(=O)N([C@H](C)CO)C[C@@H]2C)cc1	49	x	x	5	x	0
Cc1cc(C(=O)COC(=O)C2CCN(C(=O)c3ccc(Cl)cc3)CC2)c(C)n1CC1CCCO1 (centres undefined)	-40	5	6	x	66*	4
C[C@@H]1CN([C@@H](C)CO)C(=O)c2cc(NS(=O)(=O)c3cn(C)cn3)ccc2O[C@@H]1CN(C)Cc1ccccc1	1	x	x	-6	x	0
NS(=O)(=O)c1ccc(CNC(=O)/C=C/c2c(F)cccc2Cl)cc1	-16	-2	-1	x	70*	1
OCCC1CN(CC#Cc2ccccc2)CCN1C1CCCC1 (centres undefined)	-9	11	-2	-12	91*	11
Cc1cccc(N(CC(=O)NCc2ccc3c(c2)OCO3)C(=O)CCC(=O)Nc2ccccn2)c1C	x	3	-1	3	92*	x
COc1ccc(S(=O)(=O)Nc2cccc3c2O[C@@H](CN(C)Cc2ccc(C(F)(F)F)cc2)[C@H](C)CN([C@@H](C)CO)C3=O)cc1	6	x	x	6	x	-13
Nn1c(Cc2cccc3ccccc23)nnc1SCc1ccccc1	-20	1	-2	-4	-3	-1
O=Cc1ccc(OC(=O)/C=C/c2ccccc2)cc1	-5	-10	0	-6	79*	4
O=C(COC(=O)CN1C(=O)c2ccccc2C1=O)Nc1ccc(S(=O)(=O)N2CCCC2)cc1	x	4	x	3	35*	x
C/C(=N\NC(=O)c1ccc2c(c1)OCO2)c1ccc2c(c1)OCO2	-17	7	-1	2	48*	3
O=C(Nc1ccccc1)C1CC2CCC1C2 (centres undefined)	-12	3	0	-7	x	4
O=C1NC[C@@H](Cc2ccc(O)cc2)N(CCCCC2CCCCC2)C1=O	-18	x	x	x	x	1
O=C(O)CCCCCn1c(SCC(=O)c2ccc(O)c(O)c2)nc2ccsc2c1=O	x	32*	-4	x	-6	x
COc1ccc(-c2ncncc2-c2ccc(OC)c(OC)c2)c(O)c1	-9	-1	x	-2	-6	3
Cc1ccc(S(=O)(=O)N[C@H]2CC[C@H](CCn3cc(-c4cccc(F)c4)nn3)O[C@@H]2CO)cc1	0	x	x	2	x	0
O=S(=O)(c1ccccc1)N1CCN=C1SCc1ccc(Cl)cc1	0	-20	-1	x	44*	2
CCCCCCCCn1c2c(c(=N)c3ccccc31)CCC2	43	5	-3	x	-5	-4
Cc1cccc2sc(N(CCCN(C)C)C(=O)c3ccco3)nc12	20	7	-3	20	6	0
Cc1ccc([C@H]2N[C@]3(CCCN(Cc4ccc(Cl)cc4)C3=O)[C@H]3C(=O)N(C)C(=O)[C@@H]23)cc1	-6	-15	x	-1	x	26*
